Data reported in ChEMBL document CHEMBL1122693, “Biological activity and a modified synthesis of 8-amino-3-beta-D-ribofuranosyl-1,2,4-triazolo[4,3-a]pyrazine, an isomer of formycin” (1984).
In brackets after ≈: the same amount, converted by molar mass. Several values for one entry are separate records, joined by “and”; a condition that tells them apart may be missing. Equal values may be shown once.

Key:
Coxsackievirus B4 [1] = test: Compound was tested for antiviral activity (minimum inhibition concentration) in HeLa cells coxsackie virus type 4; type: functional; details: Enterovirus B
Method in brief: (§1)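 Inhibition of virus-induced cytopathogenicity, scored as minimum inhibitory concentration (µg/mL) in the host cell monolayers listed: HSV-1 (KOS) and HSV-2 (G) in primary rabbit kidney cells; measles, reovirus type 1, parainfluenza type 3, Coxsackie B4 and Sindbis in Vero cells; Coxsackie and polio in HeLa cells. Minimum cytotoxic concentration taken as microscopically detectable alteration of normal cell morphology; highest concentration tested 400 µg/mL.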

Coxsackievirus B4 [2] = test: Compound was tested for antiviral activity (minimum inhibition concentration) in Vero cells coxsackie virus type B4; type: functional; details: Enterovirus B; method in brief: as §1
Human alphaherpesvirus 1 = test: Compound was tested for antiviral activity against herpes simplex virus-1(KOS) in primary rabbit kidney cells; type: functional; method in brief: as §1
Human alphaherpesvirus 2 = test: Compound was tested for antiviral activity against herpes simplex virus-2(G) in primary rabbit kidney cells; type: functional; method in brief: as §1
Measles morbillivirus = test: Compound was tested for antiviral activity against measles virus in vero cells; type: functional; method in brief: as §1
Human respirovirus 3 = test: Compound was tested for antiviral activity (minimum inhibition concentration) in Vero cells parainfluenza virus type 3; type: functional; method in brief: as §1
Poliovirus 1 = test: Compound was tested for antiviral activity (minimum inhibition concentration) in HeLa cells polio virus type 1; type: functional; details: Enterovirus C
[3] = tested on: Mammalian orthoreovirus 1; test: Compound was tested for antiviral activity (minimum inhibition concentration) in Vero cells reovirus type 1; type: functional; method in brief: as §1
Sindbis virus = test: Compound was tested for antiviral activity (minimum inhibition concentration) in Vero cells sindbis virus; type: functional; method in brief: as §1
[4] = tested on: Vesicular stomatitis virus; test: Compound was tested for antiviral activity (minimum inhibition concentration) in HeLa cells vesicular stomatitis virus (VSV); type: functional
[5] = tested on: Vesicular stomatitis virus; test: Compound was tested for antiviral activity against vesicular stomatitis virus in primary rabbit kidney cells; type: functional
Vaccinia virus = test: Compound was tested for antiviral activity against vaccinia virus in primary rabbit kidney cells; type: functional; details: Orthopoxvirus vaccinia
[6] = Coronary vasoactivity as molar potency ratio (MPR), the quotient of ED50 of adenosine by that of the test nucleoside; type: functional
Method in brief: (§2)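 Dogs anesthetized with morphine-thiamylal-fluothane. MPR is ED50 of adenosine divided by ED50 of test nucleoside. Dog-to-dog variation in MPR about ±10%.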

L1210 [7] = test: Effect of compound on the incorporation of nucleic acid precursor into L1210 cells (cpm x 10e-3),precursors used along with compound were [14C]uridine; type: functional, Mus musculus
Method in brief: (§3)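 L1210 suspension cultures in RPMI 1640 with 10% horse serum, at 37 °C, preincubated 90 min with or without test compound at 1 mM. 14C-precursor (cytidine, uridine, adenosine or thymidine) then added to 0.04 µCi/mL final and incubated a further 30 min. Cells pelleted and Schmidt-Thannhauser fractionation gave acid-soluble, RNA and DNA fractions, counted by scintillation. Duplicate flasks; results as cpm ×10^-3 and % of control.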

L1210 [8] = test: Effect of compound on the incorporation of nucleic acid precursor into L1210 cells (cpm x 10e-3), precursors used along with compound were [14C]-Adenosine; type: functional, Mus musculus; method in brief: as §3
L1210 [9] = test: Effect of compound on the incorporation of nucleic acid precursor into L1210 cells (cpm x 10e-3), precursors used along with compound were [14C]cytidine; type: functional, Mus musculus; method in brief: as §3
L1210 [10] = test: Effect of compound on the incorporation of nucleic acid precursor into L1210 cells (cpm x 10e-3),precursors used along with compound were [14C]cytidine; type: functional, Mus musculus; method in brief: as §3
[11] = Coronary vasoactivity (molar potency ratio (MPR), the quotient of ED50 of adenosine by that of the test nucleoside)Dog to dog variations in MPR are about +/-10%; type: functional; method in brief: as §2

Row | SMILES | MIC (Coxsackievirus B4 [1]) | MIC (Coxsackievirus B4 [2]) | MIC (Human alphaherpesvirus 1) | MIC (Human alphaherpesvirus 2) | MIC (Measles morbillivirus) | MIC (Human respirovirus 3) | MIC (Poliovirus 1) | MIC [3] | MIC (Sindbis virus) | MIC [4] | MIC [5] | MIC (Vaccinia virus) | MPR [6] | Fraction (L1210 [7]) | RNA fraction (L1210 [8]) | Total uptake (L1210 [9]) | Total uptake (L1210 [10]) | MPR [11]
1 | Nc1nccc2c1ncn2[C@@H]1O[C@H](CO)[C@@H](O)[C@H]1O | 40 µg/mL (≈ 150 µM) | 4 µg/mL (≈ 15 µM) | 40 µg/mL (≈ 150 µM) | 10 µg/mL (≈ 37.6 µM) | 40 µg/mL (≈ 150 µM) | 2 µg/mL (≈ 7.51 µM) | 40 µg/mL (≈ 150 µM) | 4 µg/mL (≈ 15 µM) | 40 µg/mL (≈ 150 µM) | 10 µg/mL (≈ 37.6 µM) | 7 µg/mL (≈ 26.3 µM) | 7 µg/mL (≈ 26.3 µM) | – | – | – | – | – | –
2 | Nc1ncnc2c([C@@H]3O[C@H](CO)[C@@H](O)[C@H]3O)[nH]nc12 [FORMYCIN] | ≥ 200 µg/mL | ≥ 40 µg/mL | 4 µg/mL (≈ 15 µM) | 4 µg/mL (≈ 15 µM) | ≥ 40 µg/mL | ≥ 40 µg/mL | 10 µg/mL (≈ 37.4 µM) | ≥ 40 µg/mL | ≥ 40 µg/mL | 10 µg/mL (≈ 37.4 µM) | 2 µg/mL (≈ 7.48 µM) | 4 µg/mL (≈ 15 µM) | 0.043 | – | – | – | – | –
3 | NC(=O)c1ncn([C@@H]2O[C@H](CO)[C@@H](O)[C@H]2O)n1 [RIBAVIRIN] | 20 µg/mL (≈ 81.9 µM) | 200 µg/mL (≈ 819 µM) | > 400 µg/mL | > 400 µg/mL | 20 µg/mL (≈ 81.9 µM) | 10 µg/mL (≈ 40.9 µM) | 10 µg/mL (≈ 40.9 µM) | 100 µg/mL (≈ 409 µM) | 40 µg/mL (≈ 164 µM) | 20 µg/mL (≈ 81.9 µM) | 20 µg/mL (≈ 81.9 µM) | 20 µg/mL (≈ 81.9 µM) | – | – | – | – | – | –
4 | Nc1ncnc2c1nnn2[C@@H]1O[C@H](CO)[C@@H](O)[C@H]1O | – | – | – | – | – | – | – | – | – | – | – | – | 0.042 | – | – | – | – | –
5 | Nc1ncnc2c1ccn2[C@@H]1O[C@H](CO)[C@@H](O)[C@H]1O | – | – | – | – | – | – | – | – | – | – | – | – | 0.071 | – | – | – | – | –
6 | Nc1nccn2c([C@@H]3O[C@H](CO)[C@@H](O)[C@H]3O)nnc12 | > 400 µg/mL | 200 µg/mL (≈ 748 µM) | > 400 µg/mL | 200 µg/mL (≈ 748 µM) | 200 µg/mL (≈ 748 µM) | 100 µg/mL (≈ 374 µM) | > 400 µg/mL | 200 µg/mL (≈ 748 µM) | 300 µg/mL (≈ 1120 µM) | 150 µg/mL (≈ 561 µM) | 100 µg/mL (≈ 374 µM) | 100 µg/mL (≈ 374 µM) | – | 24 | 24 and 19.8 | 128.8 and 161.7 | 50.4 | 0.0015
7 | Nc1nnnc2c1ncn2[C@@H]1O[C@H](CO)[C@@H](O)[C@H]1O | – | – | – | – | – | – | – | – | – | – | – | – | 0.15 | – | – | – | – | –
